Experimental data pooled from the literature.
Compare with care: the assays were run in different laboratories.
ADRA1A: Alpha-1A adrenergic receptor (ADRA1A, Homo sapiens, UniProt P35348)
SQLE: Squalene monooxygenase (SQLE, Homo sapiens, UniProt Q14534)

| SMILES | target | effect on | action | technique | quantity | value |
| --- | --- | --- | --- | --- | --- | --- |
| Cc1ccc(N2CCN(Cc3cccnc3Oc3ccc(-c4c(C)c(=O)[nH]c(=O)n4C)c(C)c3)CC2)cc1C | ADRA1A | ligand displacement |  | radioligand | Ki | 3.42 µM |
| NC(=O)c1ccc[n+]([C@@H]2O[C@H](COP(=O)([O-])OP(=O)(O)OC[C@H]3O[C@@H](n4cnc5c(N)ncnc54)[C@H](O)[C@@H]3O)[C@@H](O)[C@H]2O)c1 | Dihydrolipoyl dehydrogenase, mitochondrial (DLD, Homo sapiens, UniProt P09622, K430Q) | binding |  | SPR | Kd | 1.14 µM |
| CC(=O)c1ccc2c(c1)N(CCCN1CCC(CCO)CC1)c1ccccc1S2 | SQLE | enzyme activity | inhibitor |  | Ki | 0.68 µM |
| Cc1cc2nc3c(=O)[nH]c(=O)nc-3n(C[C@H](O)[C@H](O)[C@H](O)COP(=O)(O)OP(=O)(O)OC[C@H]3O[C@@H](n4cnc5c(N)ncnc54)[C@H](O)[C@@H]3O)c2cc1C | Dihydrolipoyl dehydrogenase, mitochondrial (DLD, Homo sapiens, UniProt P09622) | binding |  | SPR | Kd | 1.27 µM |
| O=C(O)[C@H]1O[C@@H](Oc2cc3oc(-c4ccccc4)cc(=O)c3c(O)c2O)[C@H](O)[C@@H](O)[C@@H]1O | SQLE | enzyme activity | inhibitor |  | Ki | 1.75 µM |
| CC(C)C[C@H](NC(=O)[C@H](Cc1ccccc1)NC(=O)c1cnccn1)B(O)O | ATP-dependent Clp protease proteolytic subunit, mitochondrial (CLPP, Homo sapiens, UniProt Q16740) | binding |  |  | Kd | 45 µM |
| Nc1ccn(C[C@@H](CO)OCP(=O)(O)O)c(=O)n1 | Solute carrier family 22 member 6 (SLC22A6, Homo sapiens, UniProt Q4U2R8, S231A) | transporter uptake | inhibitor | fluorescence | IC50 | 344 µM |
| Cc1cc(Oc2ncccc2CN2CCN(c3ccccc3C#N)CC2)ccc1-c1c(C)c(=O)[nH]c(=O)n1C | ADRA1A | ligand displacement |  | radioligand | Ki | 1.21 µM |
| CN(C)C(=O)c1cc2cnc(Nc3ccc(C(=O)NCCCCCCOc4cccc5c4C(=O)N(C4CCC(=O)NC4=O)C5=O)cc3)nc2n1C1CCCC1 (centres unmarked) | High affinity nerve growth factor receptor (NTRK1, Homo sapiens, UniProt P04629) | binding |  | competition with immobilised ligand | Kd | < 0.2 µM |
| Cc1cc(Oc2ncccc2CN2CCN(C(c3ccccc3)c3ccccc3)CC2)ccc1-c1c(C)c(=O)[nH]c(=O)n1C | ADRA1A | ligand displacement |  | radioligand | Ki | 0.885 µM |
| O=C[C@H](O)[C@@H](O)[C@H](O)[C@H](O)COP(=O)(O)O | Hexokinase HKDC1 (Homo sapiens, UniProt Q2TB90) | enzyme activity | inhibitor | absorbance | Ki | > 1000 µM |
